Laboratory results taken from ChEMBL document CHEMBL4334429, “Rational design of novel amphipathic antimicrobial peptides focused on the distribution of cationic amino acid residues” (Medchemcomm, 2019).
pIC50: −log10 of the molar value. The source made the active and inactive calls. No cut-off for these calls is given here.

Experiments:
Staphylococcus aureus = assay: Antibacterial activity against Staphylococcus aureus after 18 hrs by broth microdilution method; type: functional
Procedure, shortened: (§1)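 Bacteria grown to mid-log phase in LB medium at 37 °C. Peptides 2-fold serially diluted from 200 μM to 1.56 μM and mixed 1:1 with inoculum of 10^6 CFU per mL. Incubation 18 h at 35 °C. MIC is the lowest concentration giving complete growth inhibition by visual inspection […].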

[1] = system: Staphylococcus epidermidis; assay: Antibacterial activity against Staphylococcus epidermidis after 18 hrs by broth microdilution method; type: functional; procedure, shortened: as §1
Escherichia coli [2] = assay: Antibacterial activity against Escherichia coli NBRC 3972 after 18 hrs by broth microdilution method; type: functional; settings: NBRC 3972, 18 h; procedure, shortened: as §1
Escherichia coli [3] = assay: Antibacterial activity against Escherichia coli DH5[alpha] after 18 hrs by broth microdilution method; type: functional; procedure, shortened: as §1
Proteus vulgaris = assay: Antibacterial activity against Proteus vulgaris NBRC 3045 after 18 hrs by broth microdilution method; type: functional; settings: NBRC 3045, 18 h; procedure, shortened: as §1
Pseudomonas aeruginosa = assay: Antibacterial activity against Pseudomonas aeruginosa NBRC 13725 after 18 hrs by broth microdilution method; type: functional; settings: NBRC 13275, 18 h, in the assay text read “NBRC 13275” for “NBRC 13725”; procedure, shortened: as §1
Erythrocyte = assay: Hemolytic activity in human RBC after 3 hrs; type: ADME, cell-based
Procedure, shortened: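 Human red blood cells from Japanese Red Cross volunteers, washed three times and resuspended in PBS. Mixed 1:1 with diluted peptide and incubated 3 h at 37 °C. After centrifugation, supernatant absorbance read at 535 nm. Triton X-100 and M-lycotoxin served as positive controls.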

Lipid bilayer = assay: Induction of membrane disruption in PG/CL/PE unilamellar vesicles assessed as increase in carboxyfluorescein leakage at 6.25 uM by fluorescence assay
Procedure, shortened: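 E. coli-mimic liposomes of PG/CL/PE (2 : 1 : 7, w/w) loaded with 50 mM carboxyfluorescein in 20 mM Tris-HCl, pH 7.4; free dye removed by Sephadex G-50 gel filtration. Peptide added at 6.25 μM and leakage read by fluorescence. Release (%) = (Fobs−F0)/(F100−F0) × 100, with 100% set by Triton X-100.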

TIG-3 [4] = assay: Cytotoxicity against human TIG3 at 100 uM after 72 hrs by WST-8 assay; type: cell-based; settings: tig-3, 72 h
Procedure, shortened: (§2)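 Human normal fibroblast TIG-3 cells kept in DMEM with 10% FBS and 100 μg ml–1 kanamycin. Seeded at 5 × 10^3 cells per well, treated 24 h later for 72 h. WST-8 reagent then added for 0.5 h at 37 °C, 5% CO2, and absorbance read at 450 nm. Means ± SD, n = 4.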

TIG-3 [5] = assay: Cytotoxicity against human TIG3 at 1 to 100 uM after 72 hrs by WST-8 assay; type: cell-based; settings: tig-3, 72 h; procedure, shortened: as §2

Substance | MIC (Staphylococcus aureus) [µM] | MIC [1] [µM] | MIC (Escherichia coli [2]) [µM] | MIC (Escherichia coli [3]) [µM] | MIC (Proteus vulgaris) [µM] | MIC (Pseudomonas aeruginosa) [µM] | pIC50 (Erythrocyte) | Activity (Lipid bilayer) | Activity (TIG-3 [4]) | Activity (TIG-3 [5])
H-GIGKFLHSAKKFGKAFVGEIMNS-NH2 | 100 | 25 | 3.12 | 3.12 | > 100 | 12.5 | < 4.00 |  |  | 
H-IWLTALKFLGKHAAKHLAKQQLSKL-NH2 |  |  |  |  |  |  | 6.11 |  |  | 
H-KKKKKKKKKGGGLLALLALLA-NH2 | 12.5 | 6.25 | 6.25 | 12.5 | > 100 | 6.25 | 4.60 | Active | Toxic | 
H-KKKLAKLKLGAKLKLKGKLGA-NH2 | 100 | 6.25 | 12.5 | 25 | > 100 | 3.12 | 4.00 | Active |  | Non-Toxic
H-KLLKKAGKLLKKAGKLLKKAG-NH2 | 12.5 | 1.56 | 3.12 | 3.12 | > 100 | 1.56 | < 4.00 | Active |  | Non-Toxic
